Source: ChEMBL document CHEMBL1122272, “2-haloethylating agents for cancer chemotherapy. 2-haloethyl sulfonates” (1983)
“And” between values parts separate entries of the source, which are not always exact repeats. Equal values may be shown once.

Legend:
P388 [1] = experiment: (§1) T/C ratio against P388 leukemia in mice at a dose(mg/kg, schedule (q.d.)); format: functional, Mus musculus
In short: (§2)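 Mice inoculated ip with 10⁶ P388 leukemia cells on day 0. Dosed once on day 1, or q.d. days 1-9 or 1-5. Solutions or suspensions given within about 5 min of preparation, or within 15 min where marked. Value is median/mean survival time, treated vs control, as T/C %. Dose counted toxic if day-5 mortality >3 of 6, T/C <85%, or weight-change difference beyond -4 g.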

P388 [2] = experiment: T/C ratio against P388 leukemia in mice at a dose(mg/kg, schedule (q.d.).; format: functional, organism-based; conditions: Mus musculus; in short: as §2
P388 [3] = experiment: T/C ratio against P388 leukemia in mice at a dose(mg/kg, schedule); format: functional, Mus musculus; in short: as §2
P388 [4] = experiment: as §1; format: functional, Mus musculus; in short: as §2; remark: listed apart in the source
P388 [5] = experiment: T/C ratio against P388 leukemia in mice dose(mg/kg, schedule (q.d.)); format: functional, Mus musculus; in short: as §2
P388 [6] = experiment: Weight change in mice against P388 leukemia; format: functional, Mus musculus
In short: (§3)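 P388 leukemia mice given 10⁶ cells ip on day 0 and then treated on a single day-1 or q.d. 1-9 or 1-5 schedule. Solutions or suspensions given within about 5 or 15 min of preparation. Value is average weight change on day 5 of treated mice minus that of control mice, in g.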

P388 [7] = experiment: weight change difference (T-C) in mice against P388 leukemia at a dose(mg/kg, schedule); format: functional, Mus musculus; in short: as §3
P388 [8] = experiment: as §1; format: functional, Mus musculus; in short: as §2; remark: listed apart in the source
P388 [9] = experiment: as §1; format: functional, Mus musculus; in short: as §2; remark: listed apart in the source

Row | Compound | T/C (P388 [1]) | T/C (P388 [2]) | Weight change difference (P388 [6]) | also measured
1 | C=CS(=O)(=O)OCCCl | 125% and 111% | Toxic | – | –
2 | CS(=O)(=O)OCCBr | 116% and 114% | Toxic | – | –
3 | O=S(=O)(CCl)OCCCl | 214% and 201% and 175% and 131% and 120% | Toxic | – | –
4 | CS(=O)(=O)OCCCl | 134% and 133% | Toxic | -1.6 g and -0.8 g | T/C (P388 [3]): 110%; T/C (P388 [4]): 102%; T/C (P388 [5]): 108%; Weight change difference (P388 [7]): -1.2 g and -2.2 g and -0.9 g
5 | O=S(=O)(/C=C/c1ccccc1)OCCCl | 107% | – | -0.1 g | –
6 | O=[N+]([O-])c1ccc(/C=C/S(=O)(=O)OCCCl)cc1 | 100% and 104% | Toxic | – | –
7 | O=S(=O)(CCl)OCCF | 117% and 102% | Toxic | -2.1 g and -0.8 g | –
8 | COc1ccc(S(=O)(=O)OCCCl)cc1 | 100% | – | 0 g | –
9 | O=[N+]([O-])c1ccc(CS(=O)(=O)OCCCl)cc1 | – | Toxic | – | –
10 | O=S(=O)(CBr)OCCCl | 165% and 200% and 159% and 128% and 120% | – | – | Weight change difference (P388 [7]): -0.2 g
11 | CS(=O)(=O)OCCF | 89% and 103% and 111% and 100% | Toxic | – | –
12 | CCOS(=O)(=O)CCl | 107% and 100% and 60% | – | – | –
13 | O=S(=O)(OCCCl)c1c(F)c(F)c(F)c(F)c1F | 110% and 100% | Toxic | – | –
14 | O=S(=O)(CCl)NCCCl | 106% | – | – | –
15 | CCS(=O)(=O)OCCF | 106% and 111% | Toxic | -0.7 g and -0.6 g | –
16 | O=S(=O)(OCCF)c1cc(Cl)c(Cl)cc1Cl | 113% and 98% | Toxic | – | –
17 | O=S(=O)(OCCCl)c1ccc(F)cc1 | 100% and 101% | – | – | –
18 | C=C(Br)S(=O)(=O)OCCCl | 100% and 104% | Toxic | -2.8 g and -1.4 g | –
19 | CCS(=O)(=O)OCCCl | 116% and 104% | – | – | –
20 | N#CCS(=O)(=O)OCCCl | 151% and 144% and 126% | – | -1.5 g and -2.1 g and -1.1 g | –
21 | O=C(CCl)NCCCl | 100% and 97% | Toxic | – | –
22 | O=S(=O)(CI)OCCCl | 93% | Toxic | -0.1 g | T/C (P388 [8]): 110%
23 | Cc1cc(C)c(S(=O)(=O)OCCCl)c(C)c1 | 95% and 106% | Toxic | – | –
24 | O=S(=O)(OCCCl)c1c(Cl)c(Cl)c(Cl)c(Cl)c1Cl | 96% and 92% | Toxic | -3.2 g and -4.3 g and -1.6 g | T/C (P388 [9]): 92%
25 | O=S(=O)(OCCCl)c1cc(Cl)c(Cl)cc1Cl | 90% and 114% and 105% | – | – | –
26 | Cc1c(C)c(C)c(S(=O)(=O)OCCCl)c(C)c1C | 95% | – | -0.2 g | –
